Results pooled from the literature.
Compare with care: the assays were run in different laboratories.
Target: Serine/threonine-protein kinase PAK 5 (PAK5, Homo sapiens, UniProt Q9P286)

Cc1sc(C(=O)NC2COC2)cc1-n1cc(NC(=O)Nc2c(F)cccc2Cl)cn1 — remaining activity (enzyme activity; inhibitor; 10 µM): 103%
FC(F)c1nc2ccccc2n1-c1nc(N2CCOCC2)nc(N2CCOCC2)n1 — remaining activity (enzyme activity; inhibitor; 10 µM): 84%
CCCOc1ccc(OC)c(F)c1C(=O)c1ccc(C(=O)N[C@@H]2CNC[C@H]2NC(=O)c2ccc3[nH]ncc3c2)cc1 — remaining activity (enzyme activity; inhibitor; 10 µM): 85%
COc1cc(Cl)c(C(=O)N[C@@H](CN[C@H]2CC[C@@H](N)CC2)Cc2ccc(C#N)cc2)cc1-c1ccc(CN[C@H](C)c2ccc(C)cc2)o1 — remaining activity (enzyme activity; inhibitor; 1 µM): 103%
C[C@H]1CCN(c2nccc(-c3cnn4ncccc34)n2)C1 — remaining binding (binding; 1 µM): 100%
COc1cc2ncnc(Nc3ccc(Oc4ccccc4)cc3C)c2cc1OC — inhibition (enzyme activity; inhibitor; 1 µM): 1%
CCC(=O)N[C@@H]1CC[C@H](C(=O)N(C)c2ccc(-c3nc4ccccc4o3)cc2)C1 — remaining binding (cell-free assay; competition with immobilised ligand; 1 µM): 100%
Nc1ncnc2occ(-c3ccc(NC(=O)Nc4cc(C(F)(F)F)ccc4F)cc3)c12 — remaining signal (cell-free assay; inhibitor; 20 µM): 60%
Nc1nc(Nc2ccc(S(N)(=O)=O)cc2)nn1C(=O)c1c(F)cccc1F — remaining signal (cell-free assay; 0.5 µM): 85.4%
CC(C)(C)c1nc(-c2cccc(NS(=O)(=O)c3c(F)cccc3F)c2F)c(-c2ccnc(N)n2)s1 — remaining activity (enzyme activity; inhibitor; radiometric; 1 µM): 78%
O=C(O)[C@H]1[C@H](Cn2nnc3ccccc3c2=O)CC[C@@H]1C(=O)c1ccc(OCCC2CCOCC2)cc1 — remaining binding (cell-free assay; competition with immobilised ligand; 1 µM): 98%
Cc1ccc(Nc2nccc(N(C)c3ccc4c(C)n(C)nc4c3)n2)cc1S(N)(=O)=O — remaining signal (cell-free assay; inhibitor; 0.5 µM): 95.4%
CC(C)(C)C(=O)c1sc(NC2CCCCC2)nc1N — remaining activity (enzyme activity; inhibitor; 10 µM): 110%
FC(F)(F)Oc1cccc(-c2cnc3ccc(-c4ccncc4)nn23)c1 — activity vs control (enzyme activity; inhibitor; radiometric; 5 µM): 62%
CN1CCN(c2cnc3c(C4CCN(C(=O)c5ccc(OC(F)(F)F)cc5N)CC4)ncnc3c2)CC1 — remaining binding (cell-free assay; competition with immobilised ligand; 1 µM): 100%
CNC(=O)c1cc(Oc2ccc(NC(=O)Nc3ccc(Cl)c(C(F)(F)F)c3)cc2)ccn1 — inhibition (enzyme activity; inhibitor; 10 µM): -21%
CCOc1cc(-c2nncn2C)ccc1Nc1ncc2cc(C)nc(NCC(C)(C)C)c2n1 — inhibition (enzyme activity; inhibitor; FRET; 1 µM): < 15%
FC(F)(F)c1ccc2c(c1)nc(-c1cccnc1)n2C1CC1 — remaining binding (cell-free assay; competition with immobilised ligand; 1 µM): 100%
COc1cc(/C=C/C(=O)CC(=O)/C=C/c2ccc(O)c(OC)c2)ccc1O — activity vs control (enzyme activity; inhibitor; 1 µM): 108%
Cc1c[nH]c2nccc(Oc3c(F)cc(Nc4cc(Cl)nc(N)n4)cc3F)c12 — remaining binding (cell-free assay; competition with immobilised ligand; 0.1 µM): 92%
CN1CC(Oc2cnc(C#N)cc2-c2ccn3nc(NC(=O)C4CC4)cc3c2)C1 — inhibition (enzyme activity; inhibitor; 1 µM): 3%
Cc1nccc(COC(=O)N2C[C@@H]3[C@@H](CNC(=O)c4ccc5[nH]nnc5c4)[C@@H]3C2)n1 — remaining binding (cell-free assay; competition with immobilised ligand; 1 µM): 92%
CC/C(=N\NC(=O)NCc1cccc(O)c1)c1ccc(O)c(C)c1O — inhibition (enzyme activity; inhibitor; 0.1 µM): -3.9%
CS(=O)(=O)CCNCc1ccc(-c2ccc3ncnc(Nc4ccc(OCc5cccc(F)c5)c(Cl)c4)c3c2)o1 — remaining signal (cell-free assay; 0.5 µM): 98.5%
C[C@@H]1CN(c2cc(-c3nn(C)c4ccc(OC5(C)CC5)cc34)ncn2)C[C@H](C)O1 — remaining binding (cell-free assay; competition with immobilised ligand; 1 µM): 84%
Cc1ccc(C(=O)NCc2ccsc2)cc1C#Cc1cn(C(C)C)c2ncnc(N)c12 — activity vs control (enzyme activity; inhibitor; 1 µM): 105%
Cn1nc(C(=O)NCc2ccc(C(=O)O)cc2)cc1-c1ccc2[nH]ccc2c1 — remaining binding (cell-free assay; competition with immobilised ligand; 0.1 µM): 62%
CCN(CC)CCNC(=O)c1c(C)[nH]c(/C=C2\C(=O)Nc3ccc(F)cc32)c1C — inhibition (enzyme activity; inhibitor; 10 µM): 55%
Oc1cccc(-c2nc(N3CCOCC3)c3oc4ncccc4c3n2)c1 — remaining activity (enzyme activity; inhibitor; 10 µM): 112%
